Data taken from ChEMBL document CHEMBL1125299, “Novel positive inotropic agents: synthesis and biological activities of 6-(3-amino-2-hydroxypropoxy)-2(1H)-quinolinone derivatives” (1992).

What was measured:
Canis familiaris [1] = species: Canis familiaris; assay: The chronotropic effect tested in vitro by using isolated blood-perfused dog heart preparations; assay type: functional, Canis lupus familiaris
Procedure, shortened: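 Isolated dog sinoatrial node preparation, cross-circulated through cannulated arteries with blood from a pentobarbital-anesthetized, heparinized donor dog. Compounds were given intra-arterially by microsyringe, and sinus rate was recorded. Reported as an activity ratio: amrinone ED50 (dose giving half-maximal amrinone response) divided by the test-compound dose producing the same response.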

Canis familiaris [2] = species: Canis familiaris; assay: The inotropic effect tested in vitro by using isolated blood-perfused dog heart preparations; assay type: functional, Canis lupus familiaris
Procedure, shortened: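 Isolated dog papillary muscle, blood-perfused by cross-circulation through cannulated arteries from a pentobarbital-anesthetized, heparinized donor dog. Intra-arterial microsyringe injection; developed tension recorded. Activity ratio = amrinone ED50 (half-maximal amrinone response) / test-compound dose producing an equal response.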

Structure (SMILES)	Activity (Canis familiaris [1])	Activity (Canis familiaris [2])
CN(CCc1ccccn1)CC(O)COc1ccc2nc(O)ccc2c1 (stereo unspecified)	0	2.2
COc1cccc(CNCC(O)COc2ccc3nc(O)ccc3c2)c1 (stereo unspecified)	0	3.8
COc1ccc(CNCC(O)COc2ccc3ccc(O)nc3c2)cc1OC (stereo unspecified)	-0.2	0
CN(Cc1ccccc1)CC(O)COc1ccc2nc(O)ccc2c1 (stereo unspecified)	0	5.1
CN(CC[S+]([O-])c1ccccc1)CC(O)COc1ccc2nc(O)ccc2c1 (stereo unspecified)	0	2.3
COc1ccc(CN(C)CC(O)COc2ccc3nc(O)ccc3c2)cc1 (stereo unspecified)	0.2	2.8
CN(Cc1ccccn1)CC(O)COc1ccc2nc(O)ccc2c1 (stereo unspecified)	0	2.2
CN(Cc1ccncc1)CC(O)COc1ccc2nc(O)ccc2c1 (stereo unspecified)	0.1	2.3
CN(CCCN(C)c1ccccc1)CC(O)COc1ccc2nc(O)ccc2c1 (stereo unspecified)	0	1.3
CN(CCN(C)c1ccccc1)CC(O)COc1ccc2nc(O)ccc2c1 (stereo unspecified)	0	5
COc1ccc(CNCC(O)COc2cc(C)c3nc(O)ccc3c2)cc1OC (stereo unspecified)	0	0.5
Oc1ccc2cc(OCC(O)CNCCc3ccccc3)ccc2n1 (stereo unspecified)	0	1.5
CCN(CCOc1ccccc1)CC(O)COc1ccc2nc(O)ccc2c1 (stereo unspecified)	0	5.3
Oc1ccc2cc(OCC(O)CNCc3ccccn3)ccc2n1 (stereo unspecified)	0	0.6
COc1ccc(CCNCC(O)COc2ccc3nc(O)ccc3c2)cc1OC (stereo unspecified)	-0.5	1.7
Oc1ccc2cc(OCC(O)CNCc3ccc(Cl)cc3)ccc2n1 (stereo unspecified)	0	4.9
CN(CCS(=O)(=O)c1ccccc1)CC(O)COc1ccc2nc(O)ccc2c1 (stereo unspecified)	0.1	2.1
CN(Cc1ccccc1)CC(O)COc1ccc2c(c1)CCC(=O)N2 (stereo unspecified)	-0.2	0.1
CN(Cc1ccc(F)cc1)CC(O)COc1ccc2nc(O)ccc2c1 (stereo unspecified)	0	2.8

Structure (SMILES)	Activity (Canis familiaris [1])	Activity (Canis familiaris [2])
CCN(CCc1ccccc1)CC(O)COc1ccc2nc(O)ccc2c1 (stereo unspecified)	0.8	6.9
Oc1ccc2cc(OCC(O)CNCc3cccs3)ccc2n1 (stereo unspecified)	0.8	3.1
COc1ccc(CNCC(O)COc2ccc3[nH]c(=O)ccc3c2)cc1OC (stereo unspecified) [TOBORINONE]	0	5.2
Oc1ccc2cc(OCC(O)CNCc3ccc(F)cc3)ccc2n1 (stereo unspecified)	0	3.5
COc1ccc(CNCC(O)COc2ccc3nc(O)ccc3c2)cc1 (stereo unspecified)	0	4.9
CN(CCSc1ccccc1)CC(O)COc1ccc2nc(O)ccc2c1 (stereo unspecified)	-1.1	4.5
CCN(Cc1ccccc1)CC(O)COc1cc(F)c2nc(O)ccc2c1 (stereo unspecified)	0	4.1
CCN(CCCc1ccccc1)CC(O)COc1ccc2nc(O)ccc2c1 (stereo unspecified)	0.2	3.2
CCN(Cc1ccccc1)CC(O)COc1cc(C)c2nc(O)ccc2c1 (stereo unspecified)	-0.4	0.8
CN(Cc1ccc(Cl)cc1)CC(O)COc1ccc2nc(O)ccc2c1 (stereo unspecified)	0.1	4
CN(CCCSc1ccccc1)CC(O)COc1ccc2nc(O)ccc2c1 (stereo unspecified)	4.3	1.3
CN(Cc1cccnc1)CC(O)COc1ccc2nc(O)ccc2c1 (stereo unspecified)	0.3	1.7
Oc1ccc2cc(OCC(O)CNCc3ccccc3)ccc2n1 (stereo unspecified)	0	2.2
CN(Cc1ccccc1)CC(O)COc1ccc2nc(O)c(C#N)cc2c1 (stereo unspecified)	1.1	1.6
COc1ccc(CNCC(O)COc2cccc3nc(O)ccc23)cc1OC (stereo unspecified)	0	0
Oc1ccc2cc(OCC(O)CNCCCc3ccccc3)ccc2n1 (stereo unspecified)	0.4	3.6
COc1ccc(CNCC(O)COc2cccc3ccc(O)nc23)cc1OC (stereo unspecified)	0	0
CCN(Cc1ccccc1)CC(O)COc1ccc2nc(O)ccc2c1 (stereo unspecified)	0	4
Cc1ccc(CN(C)CC(O)COc2ccc3nc(O)ccc3c2)cc1 (stereo unspecified)	0	1.7
